IDE inh: human IDE inhibitors in live cells, primary screen, fluorescence polarization, HEK cells, FAbetaB substrate | FAbetaB cleavage | inhibition, % at 5.59 µM | 320,000 compounds, 0.41% hits | AID 434962, 2010;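 active = percent inhibition above the average of all tested compounds plus 3 SD, set per screening campaign, cut at about 16% in these data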;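 note: IDE supplied by intact live HEK cells; FP after avidin binding of uncleaved biotin substrate so inhibition keeps polarization high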
IDE cell activ: human IDE activators in live cells, primary screen, fluorescence polarization, HEK cells, FAbeta-B substrate; Insulin-degrading enzyme (Homo sapiens), P14735; AID 493087, 2011; 340,000 compounds, 0.073% hits; activation, % at 5.96 µM; FAbeta-B cleavage; 0% vehicle, 100% cell-free pure enzyme wells;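 active = activation above the mean of all tested compounds plus 3 SD, set per screening campaign, cut at about 17% in these data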
proCasp3 act: activators of human procaspase-3 D3A mutant, primary screen, biochemical, absorbance, PC-3 D3A mutant, single concentration; 330,000 compounds, 0.11% hits; activation, % at 8.5 µM; recombinant procaspase-3 D3A, Ac-DEVD-pNA absorbance 405 nm; Caspase-3 (Homo sapiens), P42574;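 active = activation above the mean of all tested compounds plus 3 SD, cut at about 21% in these data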
Target sequence (P42574 whole entry D9A/D28A/D175A): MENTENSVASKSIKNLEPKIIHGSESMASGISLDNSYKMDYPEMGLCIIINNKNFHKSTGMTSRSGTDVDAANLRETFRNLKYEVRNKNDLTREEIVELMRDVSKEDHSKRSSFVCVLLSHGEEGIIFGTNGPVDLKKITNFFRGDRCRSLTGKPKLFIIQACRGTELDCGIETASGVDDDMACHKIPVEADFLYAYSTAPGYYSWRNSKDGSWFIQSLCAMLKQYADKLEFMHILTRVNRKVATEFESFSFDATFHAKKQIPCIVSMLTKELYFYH
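assay system = Procaspase-3 D3A mutant | signal = absorbance at 405 nm, 0 and 120 min | times = 1 h preincubation plus 2 h reaction at 25 °C | repeats = single replicate | read-out = % activation between DMSO and enzyme-spiked controls | medium = Zinc-free HEPES saline buffer with Triton X-100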
UBC13 polyUb: UBC13 polyubiquitin chain formation inhibitors, primary screen, biochemical, TR-FRET, uHTS; 330,000 compounds, 0.47% hits; AID 485273, 2010; Ubiquitin-conjugating enzyme E2 N (Homo sapiens), P61088; inhibition, % at 20 µM; in the data active = inhibition above about 45%, passing the limit was not always enough
Target sequence (P61088 whole entry, looked up): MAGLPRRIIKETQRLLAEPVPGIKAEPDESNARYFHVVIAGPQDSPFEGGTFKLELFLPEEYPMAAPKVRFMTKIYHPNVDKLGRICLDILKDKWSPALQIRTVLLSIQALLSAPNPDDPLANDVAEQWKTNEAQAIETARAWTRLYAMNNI
procasp7 counter: procaspase-7 activators, primary screen, counter-screen for procaspase-3 activator project, biochemical, absorbance, HTS, human; recombinant procaspase-7, Ac-DEVD-pNA absorbance 405 nm; D23A/D198A/D206A triple mutant, cannot self-cleave; scale: DMSO 0, 5 µM enzyme 100; AID 463210, 2010; Caspase-7 (Homo sapiens), P55210; 330,000 compounds, 0.093% hits; activation, % at 8.5 µM;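 active = percent activation above the screen-wide mean plus 3 SD, cut at about 25% in these data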
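System: Uncleavable procaspase-7 mutant enzyme; Amount: 2 µM procaspase-7 mutant as dispensed; Schedule: 1 h compound preincubation, 2 h substrate cleavage, 25 °C; Measured by: 405 nm absorbance of p-nitroaniline; Evaluation: percent activation from buffer-corrected 0–120 min absorbance change; Control set: low DMSO alone, high DMSO plus 5 µM PC-7.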
PHOSPHO1 inh: PubChem AID 1565; Phosphoethanolamine/phosphocholine phosphatase (Homo sapiens), Q8TCT1; recombinant PHOSPHO1, absorbance phosphatase assay; inhibition, % at 13.3 µM; 290,000 compounds, 1.1% hits; in the data active = inhibition above about 60%
Each line names hits and unclear results; the compound was inactive in the other large screens; ! = not confirmed by another sample. Shown are actives, neighbours in structure and some others; about 1.9% of the full set was active somewhere.

Nc1nc(N)nc(-c2cc(O)ccc2O)n1	none (no result: PHOSPHO1 inh)
CCOC(=O)C1(CCCc2ccccc2)CCN(C(=O)C(C)n2cncn2)CC1 (stereo unspecified)	none
CCN(CC)C(=O)CSc1nnc(-c2ccccc2)n1N	none
NC(=O)c1ncn([C@@H]2O[C@H](CNCc3ccc(-c4cc(C(F)(F)F)ccc4Cl)o3)[C@@H](O)[C@H]2O)n1	none (no result: IDE inh, proCasp3 act, UBC13 polyUb, procasp7 counter, PHOSPHO1 inh)
COc1cc(/C=C2\SC(=S)N(N3CCOCC3)C2=O)ccc1O	IDE inh 19
COc1ccc(-n2c(-c3cnccn3)n[nH]c2=S)cc1	PHOSPHO1 inh 94
COCCNc1nc2nonc2nc1NC(C)c1ccccc1Cl (stereo unspecified)	PHOSPHO1 inh 60
O=C1CSC(=S)N1/N=C/c1ccc(O)c(O)c1O	PHOSPHO1 inh 74
S=C(Cc1cccnc1)N1CCOCC1	PHOSPHO1 inh 60.1
N#Cc1ccc(N=c2ssnc2Cl)cc1	none
COc1ccc(Nc2cccccc2=O)cc1	PHOSPHO1 inh 62
CCN(CC)C(=O)CSc1nnc2sc3ccccc3n12	PHOSPHO1 inh 62
Cc1ccc(-c2nnc3sc(C4COc5ccccc5O4)nn23)cc1 (stereo unspecified)	none
CC1=C(C(=O)Nc2ccccc2)C(c2cccnc2)n2nc(-c3cccnc3)nc2N1 (stereo unspecified)	none
COCCCNC(=S)NC1CC2CCCC(C1)N2Cc1cccs1 (stereo unspecified)	PHOSPHO1 inh 69
CCN(CC)c1ccc(SS(=O)(=O)O)cc1	PHOSPHO1 inh 106!
C=CCNC(=O)COc1cc(C)cc(C)c1C	none
O=C(/C=C/c1cccs1)NC(=S)NNC(=O)c1ccccc1O	none
O=C(NCc1ccccc1F)C1CCCN(c2cnccn2)C1 (stereo unspecified)	none
Cc1ccc(N2C(=S)N=C(Nc3ccccc3C)C23CCOC(C)(C)C3)cc1 (stereo unspecified)	PHOSPHO1 inh 70
O=C(CSc1nc2ccc(S(=O)(=O)N3CCOCC3)cc2[nH]1)N1CCOCC1	PHOSPHO1 inh 67.0
CCNC(=S)NNC(=O)c1ccc(OC(F)F)cc1	PHOSPHO1 inh 73
CC(C)[C@H](NC(=O)C1CCN(C(=O)[C@H](Cc2ccccc2)NC(=O)OC(C)(C)C)CC1)C(=O)O	PHOSPHO1 inh 61
COc1ccccc1C(=O)N/C(=C\c1cn(C)c2ccccc12)C(=O)NCCCN1CCOCC1	none
CC(C)N(C(=O)[C@H]1C[C@H](CC(=O)NCC23CC4CC(CC(C4)C2)C3)C(=O)N2CCc3c([nH]c4cc(CCC(=O)N(C)C)ccc34)[C@]12C)C(C)C	none (no result: IDE inh, UBC13 polyUb, PHOSPHO1 inh)
CC(C)CNC(=S)NNC(=O)c1csc2ccccc12	PHOSPHO1 inh 88
Cc1ccc(NC(=O)CN2CC(C)SC2=NC2CCCCC2)cc1 (stereo unspecified)	PHOSPHO1 inh 74
CC(=O)c1c(-c2ccc(C)cc2)nc2c3ccccc3ccn12	PHOSPHO1 inh 64
CCc1noc(C)c1C(=O)N1CCN(S(=O)(=O)c2ccc(Br)cc2)CC1	none (no result: PHOSPHO1 inh)
COc1ccc(-n2c(SCC(=O)NCC3CCCO3)nc3ccccc32)cc1 (stereo unspecified)	PHOSPHO1 inh 78
CC(=O)N1CCc2ccc([N+](=O)[O-])cc21	none (no result: IDE inh, proCasp3 act, UBC13 polyUb, procasp7 counter, PHOSPHO1 inh)
CCN(CC)C(=O)c1[nH]cnc1C(=O)NC1CCN(C(=O)OC(C)(C)C)CC1	none (no result: PHOSPHO1 inh)
CCC(C)C(=O)Nc1nc(C)c(-c2csc(Nc3ccc(Cl)cc3)n2)s1 (stereo unspecified)	none

Compound activity: PubChem, several laboratories
